In ChEMBL document CHEMBL4376873, “Systematic Investigation of Lipophilicity Modulation by Aliphatic Fluorination Motifs” (J Med Chem, 2020):

Key:
[1] = Solubility of compound in aqueous phosphate buffer at pH 7.4 after 24 hrs at 25 degC; format: physicochemical
[2] = target: Voltage-gated inwardly rectifying potassium channel KCNH2 (Homo sapiens, UniProt Q12809); assay: Inhibition of human ERG assessed as reduction in channel tail current by plate-based planar patch clamp assay
[3] = Intrinsic clearance in human liver microsomes; format: ADME, Microsome; settings: read-out: CLH
Summary of the method: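 Metabolic turnover rate in human microsomes, compound added from DMSO stock; reported in μL/min/mg.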

[4] = Lipophilicity, logP of the compound by 19F NMR-based method; settings: octanol/water
[5] = Intrinsic clearance in rat hepatocytes assessed per million cells; format: ADME, cell-based, Hepatocyte; settings: read-out: CLH
Summary of the method: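 Isolated rat hepatocytes diluted to 1x10⁶ cells/mL, compound added from DMSO stock; metabolism rate expressed as μL/min/10⁶ cells.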

[6] = Fraction unbound in 10% human plasma by equilibrium dialysis; format: ADME, cell-free
Summary of the method: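 Equilibrium dialysis in 10% human plasma, compound added from DMSO stock; fraction unbound determined.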

[7] = Lipophilicity, logD of the compound at 7.4 by the shake flask method; format: physicochemical; settings: octanol/water, pH 7.4
Summary of the method: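 Shake-flask partitioning at pH 7.4 (routine AstraZeneca method); concentrations determined by UV detection.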

Chain of Voltage-gated inwardly rectifying potassium channel KCNH2 (Q12809 whole entry): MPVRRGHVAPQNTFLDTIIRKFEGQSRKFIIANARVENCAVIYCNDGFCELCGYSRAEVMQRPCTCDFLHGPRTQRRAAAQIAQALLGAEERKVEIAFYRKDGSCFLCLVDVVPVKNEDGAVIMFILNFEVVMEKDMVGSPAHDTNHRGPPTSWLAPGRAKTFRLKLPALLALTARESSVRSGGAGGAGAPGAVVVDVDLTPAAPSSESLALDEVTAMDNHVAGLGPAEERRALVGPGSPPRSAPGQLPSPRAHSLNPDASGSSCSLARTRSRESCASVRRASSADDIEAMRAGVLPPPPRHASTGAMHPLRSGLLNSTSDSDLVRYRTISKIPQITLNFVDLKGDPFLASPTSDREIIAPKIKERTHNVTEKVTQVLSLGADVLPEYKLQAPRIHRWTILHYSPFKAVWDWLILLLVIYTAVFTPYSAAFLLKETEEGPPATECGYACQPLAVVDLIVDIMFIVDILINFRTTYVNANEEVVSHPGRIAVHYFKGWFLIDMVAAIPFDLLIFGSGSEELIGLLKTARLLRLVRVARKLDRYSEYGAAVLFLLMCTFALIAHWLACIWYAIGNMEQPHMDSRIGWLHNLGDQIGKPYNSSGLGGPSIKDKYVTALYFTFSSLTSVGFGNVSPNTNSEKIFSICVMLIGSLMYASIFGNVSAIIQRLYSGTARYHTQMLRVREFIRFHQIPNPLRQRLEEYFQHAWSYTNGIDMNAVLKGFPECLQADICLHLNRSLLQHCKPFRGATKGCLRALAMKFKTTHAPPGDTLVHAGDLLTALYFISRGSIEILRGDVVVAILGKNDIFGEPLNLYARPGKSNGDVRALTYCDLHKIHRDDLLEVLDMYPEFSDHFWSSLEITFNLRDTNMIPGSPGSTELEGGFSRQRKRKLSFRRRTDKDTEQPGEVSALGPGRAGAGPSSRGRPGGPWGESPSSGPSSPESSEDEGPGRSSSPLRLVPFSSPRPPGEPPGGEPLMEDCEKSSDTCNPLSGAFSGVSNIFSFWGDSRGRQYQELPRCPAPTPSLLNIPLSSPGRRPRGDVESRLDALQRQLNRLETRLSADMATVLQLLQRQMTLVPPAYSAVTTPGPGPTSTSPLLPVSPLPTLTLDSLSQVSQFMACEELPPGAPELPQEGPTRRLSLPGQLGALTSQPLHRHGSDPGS

| SMILES | logP [4] | other results |
| --- | --- | --- |
| CCCCCOc1cccc(CCNCC(=O)N(C)C)c1.Cl | – | solubility at 24 h [1]: 779 µM; IC50 [2]: 1.8 µM |
| CCCCOc1cccc(CCNCC(=O)N(C)C)c1.Cl | – | solubility at 24 h [1]: 782 µM; IC50 [2]: 9.4 µM |
| CN(C)C(=O)CNCCc1cccc(OCCCC(C)(F)F)c1.Cl | – | microsomal CLint [3]: 7 µL/min/mg; solubility at 24 h [1]: 1000 µM; IC50 [2]: 7.6 µM |
| CN(C)C(=O)CNCCc1cccc(OCC(F)(F)C(F)(F)C(F)(F)F)c1 | 2.5 | – |
| OCCCC(F)CF (stereo not given) | 0.11 | – |
| CCCC(O)CF (stereo not given) | 0.74 | – |
| OCCCF | -0.26 | – |
| OCCCCF | 0.09 | – |
| OCC(F)F | -0.29 | – |
| CN(C)C(=O)CNCCc1cccc(OCCCC(F)(F)F)c1.Cl | – | hepatocyte CLint [5]: 52 µL/min/1e6 cells; microsomal CLint [3]: < 3 µL/min/mg; fraction unbound [6]: 0.47; solubility at 24 h [1]: 900 µM; logD [7]: 1.9 |
| OCCC(F)C(F)F (stereo not given) | 0.29 | – |
| CCC(F)CCO (stereo not given) | 0.75 | – |
| OCCC(F)F | 0.04 | – |
| CC(O)CCCF (stereo not given) | 0.42 | – |
| OCC(F)(F)C(F)(F)C(F)(F)C(F)F | 1.89 | – |
| OCCCC(F)(F)CF | 0.58 | – |
| OCCC(F)CF (stereo not given) | -0.12 | – |
| CC(O)CCC(F)F (stereo not given) | 0.64 | – |
| CC(=O)N1CCC[C@H]1C(=O)OCC(F)F | 0.02 | – |
| OCCC(F)(F)CF | 0.27 | – |
| CCCC(O)C(F)F (stereo not given) | 1.14 | – |
| CN(C)C(=O)CNCCc1cccc(OCCCCC(F)(F)F)c1.Cl | – | hepatocyte CLint [5]: 105 µL/min/1e6 cells; microsomal CLint [3]: 10 µL/min/mg; fraction unbound [6]: 0.28; solubility at 24 h [1]: > 1000 µM; IC50 [2]: 9.6 µM; logD [7]: 2.3 |
| CCC(F)CO (stereo not given) | 0.26 | – |
| FCCCOc1ccc2[nH]ccc2c1 | 2.5 | – |
| CN(C)C(=O)CNCCc1cccc(OCCCC(F)(F)CF)c1.Cl | – | hepatocyte CLint [5]: 34 µL/min/1e6 cells; microsomal CLint [3]: < 3 µL/min/mg; fraction unbound [6]: 0.47; solubility at 24 h [1]: 870 µM; IC50 [2]: 15 µM; logD [7]: 1.6 |
| CCOC(=O)[C@@H]1CCCN1C(C)=O | 0 | – |
| CC[C@H](F)[C@H](C)O (racemic) | 0.68 | – |
| CC[C@@H](F)[C@H](C)O (racemic) | 0.68 | – |
| OCC(F)(F)F [TRIFLUOROETHANOL] | 0.36 | – |

Continued, in another order:

| logP [4] | SMILES | other results |
| --- | --- | --- |
| 1.6 | CN(C)C(=O)CNCCc1cccc(OCC(F)(F)C(C)(F)F)c1 | – |
| 1.1 | CN(C)C(=O)CNCCc1cccc(OCCC(C)(F)F)c1 | – |
| 1.12 | OCCC(F)(F)CC(F)(F)F | – |
| 1.04 | CCC(F)(F)C(C)O (stereo not given) | – |
| 0.84 | OCCC(F)CC(F)(F)F (stereo not given) | – |
| 2.8 | FC(F)(F)CCOc1ccc2[nH]ccc2c1 | – |
| 2.7 | CC(F)(F)COc1ccc2[nH]ccc2c1 | – |
| 1.25 | CCCC(F)(F)CO | – |
| 0.52 | OCCCC(F)C(F)F (stereo not given) | – |
| 2.8 | CC(F)[C@H](F)CCc1c[nH]c2ccccc12 (stereo not given in full) | – |
| 0.29 | OCCCC(F)F | – |
| 0.92 | CCC(F)(F)CCO | – |
| 2.7 | FCC(F)[C@H](F)Cc1c[nH]c2ccccc12 (stereo not given in full) | – |
| 0.34 | CC(F)(F)CCO | – |
| 3.7 | CCCCc1c[nH]c2ccccc12 | – |
| 0.67 | CCC(F)(F)CO | – |
| 0.66 | OCCC(F)(F)C(F)F | – |
| 0.87 | CC(F)(F)C(F)(F)CO | – |
| 1.53 | OCC(F)(F)C(F)C(F)(F)F (stereo not given) | – |
| 1.22 | OCCCC(F)C(F)(F)F (stereo not given) | – |
| 2.6 | FC(F)CCOc1ccc2[nH]ccc2c1 | – |
| 2.1 | OCCC(F)(F)C(F)(F)C(F)(F)F | – |
| 0.6 | OCC(F)CC(F)(F)F (stereo not given) | – |
| 2.3 | FCC(F)COc1ccc2[nH]ccc2c1 (stereo not given) | – |
| 1.04 | OCC(F)(F)CC(F)(F)F | – |
| 0.66 | OCCCCC(F)F | – |
| 2.9 | CCCOc1ccc2[nH]ccc2c1 | – |
| 1.8 | CCCCOc1cccc(CCNCC(=O)N(C)C)c1 [EVENAMIDE] | – |
